pEC50: −log10 of the molar value.
How the values were obtained:
[1] = Induction of oxidative burst in polymorphonuclear leukocytes (unknown origin) isolated from buffy coat after 40 mins by fluorescence assay; type: functional, cell-based
Summary of the method: (§1)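 PMN isolated and purified from fresh buffy coats, then incubated 40 min at ambient temperature with titrated compound (top concentration 10 µM) premixed with hydroethidine. Respiratory burst read as fluorescence in relative light units, emission 579 nm, excitation 485 nm. EC50 and Emax are expressed relative to the maximum effect of the ingenol mebutate reference.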

Keratinocyte [2] = assay: Induction of TNFalpha release in human primary epidermal keratinocytes after 6 hrs; type: functional, cell-based
Summary of the method: (§2)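 Human adult log-phase primary epidermal keratinocytes subcultured at 10,000 cells/well. Incubated with titrated compound for 6 h at 37 °C in humidified 95% air/5% CO2. Secreted cytokines quantified on 4-spot cytokine plates. EC50 is the concentration giving 50% of the maximum effect of the ingenol mebutate reference. Emax is maximal response relative to that reference.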

Keratinocyte [3] = assay: Induction of IL-8 release in human primary epidermal keratinocytes after 6 hrs by HTRF assay; type: functional, cell-based
[4] = Induction of oxidative burst in polymorphonuclear leukocytes (unknown origin) isolated from buffy coat at 10 uM after 40 mins by fluorescence assay relative to ingenol mebutate; type: functional; summary of the method: as §1
Keratinocyte [5] = assay: Induction of TNFalpha release in human primary epidermal keratinocytes after 6 hrs relative to ingenol mebutate; type: functional; summary of the method: as §2
[6] = Chemical stability of the compound in aqueous buffer assessed as drug recovery after 16 hrs at pH 7.4 by HPLC analysis; type: physicochemical; settings: read-out: Drug recovery
Summary of the method: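 DMSO stock diluted with pre-heated (37 °C) aqueous buffer pH 7.4 to at most 30% v/v organic content, then shaken. Held in the HPLC autosampler at 37 °C, first injected within 5 min, then injected repeatedly over 16 h. Recovery taken from the fall in compound peak area, UV detection normally at 270 nm.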

Keratinocyte [7] = assay: Induction of IL-8 release in human primary epidermal keratinocytes after 6 hrs by HTRF assay relative to ingenol mebutate; type: functional
[8] = Induction of necrosis in human HeLa cells after 30 mins by resazurin assay; type: cell-based; settings: read-out: LC50
Summary of the method: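 HeLa cells exposed to increasing ester concentrations up to 400 µM for 30 min at 37 °C. Remaining metabolic activity then read with a resazurin-based dye. LC50 is the concentration causing 50% loss of metabolic activity.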

Structure (SMILES)	pEC50 [1]	pEC50 (Keratinocyte [2])	pEC50 (Keratinocyte [3])	Emax at 10 µM [4]	Emax (Keratinocyte [5])	remaining at 16 h [6]	Emax (Keratinocyte [7])	CC50 at 0.5 h [8]
CC1=C[C@]23C(=O)[C@@H](C=C(CO)[C@@H](O)[C@]2(O)[C@H]1OC(=O)C1CCC1)[C@H]1[C@@H](C[C@H]3C)C1(C)C	8.00	6.35	6.05	111%	60%	10%	55%	
CC1=C[C@]23C(=O)[C@@H](C=C(CO)[C@@H](O)[C@@]24OC(=O)O[C@@H]14)[C@H]1[C@@H](C[C@H]3C)C1(C)C	6.74	6.60	6.77	124%	112%		109%	400000 nM
CC1=C[C@]23C(=O)[C@@H](C=C(CO)[C@@H](O)[C@]2(O)[C@H]1OC(=O)C(C)C)[C@H]1[C@@H](C[C@H]3C)C1(C)C	7.72	6.95	6.92	104%	72%	30%	63%	
CC(C)=CC(=O)O[C@H]1C(C)=C[C@]23C(=O)[C@@H](C=C(CO)[C@@H](O)[C@]12O)[C@H]1[C@@H](C[C@H]3C)C1(C)C	8.37	7.18	7.07	109%	82%	55%	74%	283000 nM
CC1=C[C@]23C(=O)[C@@H](C=C(CO)[C@@H](O)[C@@]24OC(=O)CO[C@@H]14)[C@H]1[C@@H](C[C@H]3C)C1(C)C	5.00	5.00	5.00			25%		
CC1=C[C@]23C(=O)[C@@H](C=C(CO)[C@@H](O)[C@]2(O)[C@H]1OC(=O)C1CCCCC1)[C@H]1[C@@H](C[C@H]3C)C1(C)C	8.22	5.00	5.00	104%	47%	35%	43%	112000 nM
CC1=C[C@]23C(=O)[C@@H](C=C(CO)[C@@H](O)[C@]2(O)[C@H]1OC(=O)/C(C)=C\c1ccc(C)cc1)[C@H]1[C@@H](C[C@H]3C)C1(C)C	8.23	8.51	8.68	126%	101%	45%	87%	109000 nM
C/C=C(/C)C(=O)O[C@H]1C(C)=C[C@]23C(=O)[C@@H](C=C(COC)[C@@H](O)[C@]12O)[C@H]1[C@@H](C[C@H]3C)C1(C)C	5.00	5.00	5.00			77%		400000 nM
CCCC(=O)O[C@H]1C(C)=C[C@]23C(=O)[C@@H](C=C(CO)[C@@H](O)[C@]12O)[C@H]1[C@@H](C[C@H]3C)C1(C)C	7.60	6.50	6.50	88%	87%	18%	115%	
CC1=C[C@]23C(=O)[C@@H](C=C(CO)[C@@H](O)[C@]2(O)[C@H]1OC(=O)C1CC1)[C@H]1[C@@H](C[C@H]3C)C1(C)C	7.59	6.61	6.59	112%	81%	30%	83%	
C=C(CC)C(=O)O[C@H]1C(C)=C[C@]23C(=O)[C@@H](C=C(CO)[C@@H](O)[C@]12O)[C@H]1[C@@H](C[C@H]3C)C1(C)C	8.28	7.54	7.68	102%	101%	30%	100%	129000 nM
CC1=C[C@]23C(=O)[C@@H](C=C(CO)[C@@H](O)[C@]2(O)[C@H]1OC(=O)c1ccccc1)[C@H]1[C@@H](C[C@H]3C)C1(C)C	8.22	7.06	6.74	110%	60%	30%	54%	
C/C=C(/C)C(=O)O[C@H]1C(C)=C[C@]23C(=O)[C@@H](C=C(CO)[C@@H](OC)[C@]12O)[C@H]1[C@@H](C[C@H]3C)C1(C)C	6.55	6.13	6.13	119%	131%	> 95%		
CO/N=C(/C(=O)O[C@H]1C(C)=C[C@]23C(=O)[C@@H](C=C(CO)[C@@H](O)[C@]12O)[C@H]1[C@@H](C[C@H]3C)C1(C)C)c1ccccc1	7.55	5.00	5.00	117%	47%	55%	45%	
CC1=C[C@]23C(=O)[C@@H](C=C(CO)[C@@H](O)[C@]2(O)[C@H]1OC(=O)C1=CCCCC1)[C@H]1[C@@H](C[C@H]3C)C1(C)C	8.17	5.00	5.00	99%	42%	60%	45%	
C/C=C(/C)C(=O)O[C@H]1C(C)=C[C@@]23C(=O)[C@H]([C@H]4[C@@H](C[C@H]2C)C4(C)C)[C@H]2O[C@@]2(CO)[C@@H](O)[C@]13O	7.30	6.44	6.49	114%	156%		119%	
C/C=C/C(=O)O[C@H]1C(C)=C[C@]23C(=O)[C@@H](C=C(CO)[C@@H](O)[C@]12O)[C@H]1[C@@H](C[C@H]3C)C1(C)C	8.04	6.10	6.09	110%	91%	0%	93%	
CC1=C[C@]23C(=O)[C@@H](C=C(CO)[C@@H](O)[C@]2(O)[C@H]1OC(=O)C1CCCC1)[C@H]1[C@@H](C[C@H]3C)C1(C)C	8.19	7.19	7.16	107%	58%	30%	54%	
CC1=C[C@]23C(=O)[C@@H](C=C(CO)[C@@H](O)[C@]2(O)[C@H]1OCC(=O)OC(C)(C)C)[C@H]1[C@@H](C[C@H]3C)C1(C)C	5.48	5.00	5.00	111%		95%		311000 nM
CC#CC(=O)O[C@H]1C(C)=C[C@]23C(=O)[C@@H](C=C(CO)[C@@H](O)[C@]12O)[C@H]1[C@@H](C[C@H]3C)C1(C)C	7.77	5.00	5.00	112%		5%		
CC1=C[C@]23C(=O)[C@@H](C=C(CO)[C@@H](O)[C@]2(O)[C@H]1O)[C@H]1[C@@H](C[C@H]3C)C1(C)C [INGENOL]	5.00	5.00	5.00			> 95%		> 400000 nM
